The source of these data is ChEMBL document CHEMBL3860049, “Virtual Screening and X-ray Crystallography Identify Non-Substrate Analog Inhibitors of Flavin-Dependent Thymidylate Synthase” (J Med Chem, 2016).

The assay concerns Mycobacterium tuberculosis. Description: Inhibition of Mycobacterium tuberculosis ThyX at 100 uM preincubated with enzyme followed by [5-3H]dUMP substrate addition measured after 30 mins in presence of 5,10-methylenetetrahydrofolate,NADPH and FAD by liquid scintillation counting. The essentials: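 Recombinant Mtb ThyX (purified per an earlier protocol) tested at 100 µM per compound. Tritium release assay: formation of tritiated water from loss of 3H at the 5-carbon of the dUMP pyrimidine ring, with dUMP as competing substrate. Read-out is percent inhibition. 5-FdUMP served as reference compound.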

`COc1ccc2[nH]c3c(O)nncc3c2c1`: the inhibition came out at 7%.
The same measure for `CSc1n[nH]c(=O)c2[nH]cnc12`: 10%; for `O=c1[nH]nc(Cl)c2nc[nH]c12`: 29%.
For `Cc1nnc(Cl)c2ncn(C)c12`, the inhibition came to 14%.
Regarding `C[C@@H](Sc1n[nH]c(=O)[nH]c1=O)C(=O)O`, the inhibition is 6.1%.
Consider `O=c1[nH]c(=O)n([C@H]2C[C@H](O)[C@@H](COP(=O)(O)O)O2)cc1F`, for which the inhibition was 97.3%.
Consider `O=c1[nH]nc(-c2ccccc2)c2nc[nH]c12`, for which the inhibition is 15%.
For `O=c1[nH][nH]c(=O)c2[nH]cnc12`, the inhibition worked out at 7.1%.
Consider `O=c1[nH][nH]c(=O)c2nccnc12`, for which the inhibition amounted to 5.3%.
On to `O=c1[nH][nH]c(=O)c2nc3ccccc3nc12`, for which the inhibition was found to be 10%.
As for `CCCC(=O)C1C(=O)NC(=O)NC1=O`, the inhibition was found to be 11%.
As to `CC[C@H](Sc1n[nH]c(=O)[nH]c1=O)C(=O)O`, the inhibition was found to be 5.7%.

A word on the inhibition: it is the relative decrease from the control value, in per cent.
